Assay results of several laboratories.
Each line is one published result; the experiments were not run side by side.
Target: Testis-specific serine/threonine-protein kinase 3 (TSSK3, Homo sapiens, UniProt Q96PN8)
Sequence (Q96PN8 1-268, as in one of the studies): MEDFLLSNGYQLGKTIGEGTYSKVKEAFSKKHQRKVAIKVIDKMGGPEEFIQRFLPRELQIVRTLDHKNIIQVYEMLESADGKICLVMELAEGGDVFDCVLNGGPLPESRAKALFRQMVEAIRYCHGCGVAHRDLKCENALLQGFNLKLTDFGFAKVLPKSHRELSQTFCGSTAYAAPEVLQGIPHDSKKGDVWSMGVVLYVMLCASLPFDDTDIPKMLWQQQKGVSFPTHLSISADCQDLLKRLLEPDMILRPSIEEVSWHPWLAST

Structure (SMILES) | assay | conditions | remaining binding
Cc1cnc(Nc2ccc(C(=O)N3CCC(N4CCCC4)CC3)cc2)nc1-c1cc2ccccc2s1 | binding, competition with immobilised ligand | 1 µM | 84%
CN(C)c1nccc(-c2cnc3ncccn23)n1 | binding | 1 µM | 90%
C[C@@H](c1ccc(-n2cnc3c(N)ncnc32)cc1)N1CCc2nn(C)c(Cc3ccccc3)c2C1=O | binding, competition with immobilised ligand | 0.1 µM | 70%
C[C@H]1CCN(c2nccc(-c3cnn4ncccc34)n2)C1 | binding | 1 µM | 92%
FC(F)(F)Oc1cccc(-c2cnc3ccc(-c4ccncc4)nn23)c1 | binding, competition with immobilised ligand | 5 µM | 91%
Cc1c(NC(=O)c2cc(C(N)=O)nc3cc(F)ccc23)c(C(F)(F)F)nn1Cc1ccc(C(C)(C)C)cc1 | cell-free assay, competition with immobilised ligand | 1 µM | 100%
COc1ccnn2ncc(-c3ccnc(N(C)C)n3)c12 | binding | 1 µM | 100%
CN([C@@H]1CCc2c(CC(=O)O)c3cc(S(C)(=O)=O)ccc3n2C1)S(=O)(=O)c1ccc(F)cc1 | cell-free assay, competition with immobilised ligand | 1 µM | 100%
N[C@H]1CCN(c2nccc(-c3cnn4ncccc34)n2)C1 | binding | 1 µM | 88%
O=C(Nc1ccc(Oc2ccc(F)cc2)cc1)N1CCc2ncccc2[C@H]1c1ccc(F)cc1 | cell-free assay, competition with immobilised ligand | 1 µM | 98%
CN(c1nccc(-c2cnn3ncccc23)n1)C1CC1 | binding | 1 µM | 99%
Nc1c(C(=O)NCc2ccc(C(=O)NCCCC3CCCCC3)cc2)cnn1-c1ccccc1 | cell-free assay, competition with immobilised ligand | 0.1 µM | 100%
O=C(NCC1CCOCC1)c1n[nH]cc1NC(=O)c1c(F)cccc1F | binding, competition with immobilised ligand | 1 µM | 100%
O=C(c1ccc(Nc2nccc(-c3cc4ccccc4s3)n2)cc1)N1CCC(N2CCCC2)CC1 | binding, competition with immobilised ligand | 1 µM | 100%
F[C@@H]1CCN(c2nccc(-c3cnn4ncccc34)n2)C1 | binding | 1 µM | 100%
C[C@H](c1ccc(F)cc1)N(Cc1cccc(C(=O)O)c1)C(=O)c1cnc2ccccc2c1 | cell-free assay, competition with immobilised ligand | 1 µM | 64%
CNC(=O)[C@@H]1CC[C@@H](n2c(-c3ccc4cnccc4c3)nc3ccc(C(=O)NCc4cccc(C(N)=O)c4)cc32)C1 | binding, competition with immobilised ligand | 1 µM | 100%
O=C(NCCCN1CCOCC1)c1ccc(Nc2nccc(-c3cc4ccccc4s3)n2)cc1 | binding, competition with immobilised ligand | 1 µM | 79%
COc1cc(-c2cn(C3CCc4c(F)cccc4N(CC(F)(F)F)C3=O)nn2)ccc1-n1cnc(C)c1 (centres unmarked) | cell-free assay, competition with immobilised ligand | 1 µM | 97%
c1cncc(-c2cccc(Nc3nccc(NC4CCCCC4)n3)c2)c1 | binding, competition with immobilised ligand | 10 µM | 86%
